Bioassay records deposited in PubChem BioAssay by several laboratories.
Only some compounds are listed: those with a hit (about 7.1% of all), similar ones and a draw of the others.
HUVEC inhibit: inhibitors of HUVEC proliferation, primary screen, cell-based, 384-well; CellTiter-Glo luminescence, 72 h; stronger effect = lower value; viability, % at 10 µM (by protocol); 86,000 tested, 1.1% active;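 active = viability at or below 30%; inactive = viability above 30%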;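 also: 100% = median luminescence of DMSO-only cell control wells on each plate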
H69AR inhibit: proliferation blockers of H69AR lung cancer cells, primary screen, cell-based, human, 86K library | H69AR lung tumor viability, ATP luminescence, 72 h; stronger effect = lower value | viability, % at 10 µM | 85,000 tested, 6% active | AID 598, 2007;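 active = viability at or below 40%; inactive = viability above 40%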;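 also: multidrug resistant small cell line overexpressing MRP-1 efflux transporter; 100% = mean luminescence of untreated control wells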
Cav32 inh: Cav3.2 calcium influx blockers – cell-based, Fluo-4 calcium fluorescence, FDSS, MLSMR library, primary screen. Voltage-dependent T-type calcium channel subunit alpha-1H (Homo sapiens), O95180. Cav3.2-expressing cells; stronger effect = lower value. B-score at 10 µM. 100,000 tested, 4% active. AID 449739, 2010;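 active = single-dose well whose peak fluorescence ratio is a statistical outlier from its plate by either plate-standardised score or position-corrected B-score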
PTEN del growth: growth suppression of PTEN-null HCT116, primary screen, cell-based, CellTiter-Glo; HCT116 PTEN-null viability, 60 h; stronger effect = lower value; viability, % at 10 µM; 140,000 tested, 1.2% active;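 active = viability at or below a set limit, 4 SD under the median of all tested compounds, cut at about 3.7% in these data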;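 also: PTEN knockout HCT116 line with beta catenin targeted HCT116 as companion control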
Lung fibro prol: antiproliferative effect on LL 47 fibroblasts – human, LL 47 cells, CellTiter-Glo luminescence, primary screen | viability, % at 10 µM | 85,000 tested, 1.1% active | LL 47 human lung fibroblast viability, ATP luminescence; stronger effect = lower value;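 active = viability at or below 50% in the single dose screen; inactive = viability above 50%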;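 also: compound exposure lasted 72 h before the ATP readout; 100% = median luminescence of untreated cell-only wells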
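Test system: LL 47 human lung fibroblasts; Quantity: 1,150 cells/well; Buffer or medium: IMEM plus 15% FBS; Dosing: tenfold compound dosing solution, DMSO at 0.1%; Timing: overnight cell rest, 72 h compound treatment at 37 °C; Detection: ATP-based CellTiter-Glo luminescent readout; Read-out basis: viability percentage against median untreated-cell control; Controls: cell-only wells, no compound.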
HCT116 bCat-KO: primary screen for growth suppressors in beta-catenin knockout HCT116 cells (colon tumor, human). viability, % at 10 µM. HCT116 beta-catenin knockout viability, CellTiter-Glo, 60 h; stronger effect = lower value. 140,000 tested, 1.5% active;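 active = viability at or under a set limit, the compound median less 4 SD, cut at about 6% in these data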;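 also: 0% = Hyamine 1622 control at 20 µM and 100% = untreated cell control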
Starred values were filed as active, the others as inactive; · = no result shown.

SMILES | HUVEC inhibit | H69AR inhibit | Cav32 inh | PTEN del growth | Lung fibro prol | HCT116 bCat-KO
CC(NC(=O)c1cc2c(=O)n(C)c3ccccc3c2n1C)c1ccc2c(c1)OCCO2 (centres undefined) | 68 | 45 | -0.051 | · | 100 | ·
CC(C)N=C(NS(=O)(=O)c1ccccc1)C(Cl)(Cl)Cl | · | · | · | 2.0* | · | 3.5*
Cc1ccnc(SCC(=O)Nc2sc3c(c2C#N)CCCC3)n1 | 66 | 90 | 1.2 | 34 | 89 | 30
COc1cc(C(=O)Nc2nc(-c3cccs3)cs2)cc(OC)c1OC | 77 | 14* | 0.088 | 7 | 85 | 11
O=C1c2ccccc2C(=O)N1CCc1csc(-c2cccc(F)c2)n1 | · | · | -1.5 | 87 | · | 96
CCC(=O)N(Cc1c(C)nn(-c2ccccc2)c1Cl)c1ccc(Cl)cc1 | · | · | · | 59 | · | 63
O=C(COc1ccc(Cl)cc1)NCCSCc1cccc(Cl)c1 | · | · | -4.3* | 101 | · | 89
COc1ccc(Cn2c(SCc3cc(C)ccc3C)nc3cc(OC)c(OC)cc3c2=N)cc1 | · | · | -0.8 | 1.4* | · | 1.9*
CC(C(=O)Nc1ccccc1-c1ccccc1)N1CCCCC1 (centres undefined) | 113 | 2.6* | 0.42 | 82 | 96 | 76
Cc1cc2oc(=O)cc(CN3CCN(Cc4ccccc4)CC3)c2cc1Cl | 85 | 87 | -0.22 | 84 | 100 | 91
C=CCn1c(SCc2ccc(C#N)cc2)nnc1-c1cccc(Cl)c1 | 104 | 89 | -4.9* | 99 | 94 | 98
NC(=O)C1CCN(C2=C(Cl)C(=O)c3ccccc3C2=O)CC1 | · | · | -0.68 | 20 | · | 5.7*
CCCOc1ccc(C2NC(=S)NC(c3ccccc3)=C2C(=O)Nc2ccc(C)cc2)cc1OC (centres undefined) | · | · | · | 75 | · | 86
CN(C)S(=O)(=O)NCc1ccc2c(c1)OCO2 | 98 | 101 | 0.11 | 97 | 103 | 89
COc1ccc(C(=O)n2c(-c3ccco3)nc3ccccc32)cc1 | 53 | 24* | -1.7 | 20 | 65 | 14
O=C(CSC1=NCCS1)Nc1nc2c(s1)CCCC2 | 73 | 17* | · | 94 | 99 | 87
O=C(c1cc(-c2ccncc2)nc2ccc(Br)cc12)N1CCN(c2ccccn2)CC1 | 57 | 22* | -0.53 | 63 | 94 | 60
COc1cccc(-c2nnc(NC(=O)c3ccccc3Br)o2)c1 | 78 | 34* | -0.46 | · | 93 | ·
COc1ccccc1C1CN=NC12CCCc1ccccc1C2=O (centres undefined) | · | · | -4.7* | 93 | · | 70
CCN(CC)S(=O)(=O)c1cc(C(=O)NC2CCCCC2)ccc1C | 97 | 42 | 0.61 | 81 | · | 87
O=C(CN1CCC(C(=O)c2ccc(F)cc2)CC1)Nc1ccccc1 | 97 | 83 | -1.3 | 70 | 97 | 71
O=C(COC(=O)Cn1cnc2ccccc2c1=O)Nc1ccccc1Sc1ccc(Cl)cc1 | · | · | · | 80 | · | 84
Cc1ccc(N2C(=O)C(NC(=O)c3ccccc3)(C(F)(F)F)C3=C2CC(C)(C)CC3=O)cc1 (centres undefined) | · | · | · | 102 | · | 93
CSc1cccc(NS(=O)(=O)c2ccc(F)cc2)c1 | 100 | 91 | -7* | 77 | 102 | 83
Cc1cc(=O)[nH]c(N=N/C(=N/Nc2ccc(O)cc2)c2ccccc2)n1 | 36 | 32* | 0.94 | 60 | 51 | 40
SMILES | HUVEC inhibit | H69AR inhibit | Cav32 inh | PTEN del growth | Lung fibro prol | HCT116 bCat-KO
O=C(Cc1ccccc1)Nc1nc(-c2cccs2)cs1 | 86 | 87 | -2.7 | 82 | 101 | 90
CCOc1ccccc1-n1c(SCC(=O)Nc2ccc(CC)cc2)nc2n[nH]c(C)c2c1=N | · | · | · | 3.7* | · | 5.0*
Cc1ccc(C(c2nnnn2C2CCCC2)N2c3ccccc3CC2C)cc1 (centres undefined) | · | · | · | 49 | · | 55
O=C(COC(=O)CNS(=O)(=O)c1cccc(Br)c1)Nc1ccccc1Sc1ccccc1 | · | · | · | 105 | · | 92
CCOc1ccc(NC(=O)c2cc3n(n2)C(C(F)(F)F)CC(c2ccco2)N3)cc1 (centres undefined) | 97 | 63 | 0.035 | 93 | 37* | 72
CC(C)SCc1nc2ccccc2[nH]1 | 94 | 92 | · | 100 | 96 | 95
COC(=O)C1=C(SC)N(c2ccccc2)C(c2ccccc2)CC1=O (centres undefined) | · | · | · | 101 | · | 97
Cc1cc(C)c(S(=O)(=O)c2ccccc2)c(OC(=O)c2c(Cl)cc(Cl)cc2Cl)n1 | 71 | 52 | -6.5* | 91 | 106 | 89
CCCCCCn1c(SCC(=O)Nc2cc(C)on2)nc2ccccc2c1=O | 60 | 7.0* | -2.3 | 83 | 64 | 32
Brc1ccc(-c2ccc(/C=N/Nc3nc4ccccc4[nH]3)o2)cc1 | · | · | · | 47 | · | 57
COC(=O)c1cccc(NS(=O)(=O)c2ccc(OC)cc2)c1C | 60 | 23* | -1.5 | 27 | 86 | 23
O=C(Nc1nc(-c2ccccn2)cs1)C1CC1 | 84 | 80 | -0.54 | 62 | 89 | 55
Cc1nn(C)c(C)c1S(=O)(=O)NC1CCCc2ccccc21 (centres undefined) | 98 | 91 | -0.16 | 100 | 94 | 100
CCOC(=O)CN(C(=O)c1ccccc1)c1ccccc1C | 96 | 99 | 0.59 | 96 | 100 | 93
CCOc1ccc(N2C(=O)/C(=C/c3cc(OC)c(OC)c(OC)c3)N(CC(=O)OC)C2=S)cc1 | 62 | 25* | 0.34 | 14 | 95 | 15
Cc1nn(C(=O)N2CCOCC2)c(C)c1C | 90 | 99 | -0.05 | 0.9* | 93 | 0.9*
COc1ccc2c(c1)CCc1c(C(=O)N3CCOCC3)noc1-2 | 100 | 87 | 0.84 | 81 | 103 | 80
COc1ccc(OCCNC(=O)c2ccccc2OCC(=O)N2CCCCC2)cc1 | 86 | 31* | 0.96 | 75 | 92 | 79
CC(C)(C)c1ccc(CNc2ccc([N+](=O)[O-])cn2)cc1 | · | · | · | 13 | · | 34
COc1ccc(CC(=O)OCC(=O)NCCc2ccccc2)cc1OC | · | · | · | 95 | · | 91
O=C(Cc1cccc2ccccc12)N1CCCc2ccccc21 | 98 | 94 | -4.5* | 71 | 91 | 75
CC(=O)O[C@]1(C(C)=O)CC[C@H]2[C@@H]3C=C(Cl)C4=CC(=O)[C@@H]5C[C@@H]5[C@]4(C)[C@H]3CC[C@@]21C | · | · | -0.14 | · | · | ·
